Measured values reported in the EternaBench riboswitch data.

System: MS2 coat protein
Test: apparent Kd, MS2 coat protein; higher = weaker binding; RNA-MaP array; FMN 200 µM where present
Procedure, shortened: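 The apparent Kd comes from binding curves fitted cluster by cluster, filtered, and summarised as a median. Those curves followed SNAP-549-labelled MS2 coat protein from 0.7 or 1.5 nM, doubling to 3 µM, on Illumina sequencing-chip clusters where stalled E. coli RNA polymerase had transcribed the designs, without and then with constant ligand. The buffer was 100 mM Tris-HCl pH 7.5, 80 mM KCl, 4 mM MgCl2, BSA, DTT, yeast tRNA and Tween-20, and green signal was normalised to red-channel RNA signal and control-cluster median Fmax.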

[1] = designed as: OFF switch for flavin mononucleotide, no ligand
[2] = ligand present: flavin mononucleotide, designed as: OFF switch for flavin mononucleotide
[3] = designed as: ON switch for flavin mononucleotide, no ligand
[4] = ligand present: flavin mononucleotide, designed as: ON switch for flavin mononucleotide

Sequence	apparent Kd [1] [nM]	apparent Kd [2] [nM]	apparent Kd [3] [nM]	apparent Kd [4] [nM]
CUUUUGUGAGGAUAUUCGUAGUAGAUAAAUAAAACUAUUACGGAGAAGGCACAUGAGGAUCACCCAUGUUCCUU	16.7	54.5		
CUUUUGUGAGGAUAUUCGUAGUAGGUAAAUAAAACUAUUACGGAGAAGGCACAUGAGGAUCACCCAUGUUCCUU	18.1	54.2		
GAAAACAGAGGAUAUACAUAAGCUAGACGAAAGUCUAGCAAACAUGAGGAUCACCCAUGUAGAAGGCUGAAGAA	37.6	36.3		
GAAAACAGAGGAUAUACAUGAUUAUGACGAAAGUCAUAAAAACAUGAGGAUCACCCAUGUAGAAGGCUGAAGAA	185	201		
GAAAACGGAGAGGAUAUUUGAGAUCAAAGCUCCAAAGAAGGCUCCACAUGAGGAUCACCCAUGUGGUCUUCAAA	13.5	111		
GAAAUACAUGAGGAUCACCCAUGUGAGGAUAUGCUAUGGAAAUAAAAAAUAAAACAUAGCAGAAGGUACAAAAG	71.5	106		
GAAAUGAUGAUAGGAUAUCCACAGACAUGAGGAUCACCCAUGUUUAUGGGACGAAUCCUUGUGCAGGAGAAGGAUCGUCACUAU	64.7	39.5		
GAACCUCUUGUGAGGAUAUGCUGUUGAACGAGCUUGCAGAAGGCACAUGAGGAUCACCCAUGUCUCUUCUGGGU	20.4	28.2		
GAACGUGACAUGAGGAUCACCCAUGUUGCCUGAGCCAGGUCGUAGGAUAUCCUGUUGAUUAAUUUGGAGAAGGGCGACUGGGAG			46.5	18.3
GAACGUGAGACGACCGUGGGUACAUGAGGAUCACCCAUGUGCAGAAGGCGAAUAUGACGAUGUGUCGAGGAUAUGCACAGCUCA	22.4	97.6		
GAACUAAAGCAUAGCUUUAGUCGUACAUGAGGAUCACCCAUGUAGGAUAUGGUAGGCAUAGCUUACUAGAAGGAUAGAGUGAUC	294	82.4		
GAAGAACAUGAGGAUCACCCAUGUGAUUCGCAUGUAGGAUAUGGGCACGCGCCCGCGUGUCUAGAAGGACAGGCUA			69.3	109
GAAGCAUGCAUUAACAUGAGGAUCACCCAUGUGAAAACACGUGAGGAUAUCGAUCUGAAGAAGAUCGAGAAGGCACCGUGCUAA			8.87	7.62
GAAGCGCUUGACAUGAGGAUCACCCAUGUUAGAUUGUUAUGUCAGGAUAUAGUCUAGAAACUAGACUAGAAGGGAUAUGCUUCU			300	43.1
GAAGUUAGAGGAUAUACAUGAGGAUCACCCAUGUGUGAAGUUAACUUUGUAUAUUAAUGUAGAAGGCUAACUUC	42.5	118		
GAAGUUGGUAGGCCCUCGGAACAUGAGGAUCACCCAUGUAAGGAGGAUAUGCCCGGUACCCGCUGGCAGAAGGCCUUAUAAGAA	11.1	68.8		
GAAUAAUUGAUCCUUUUUUAUUACAUGAGGAUCACCCAUGUGCAGGAUAUCGAUUGUUUUAGUUUCGAGAAGGGCAAGAACUGU	219	255		
GAAUACACCCGACGGGUGUCCGGCAAGGAUAUGAUGAGGGCGAUGCUACAUGAGGAUCACCCAUGUCAGAAGGUGCCCUCCAGG	6.59	7.19		
GAAUGUAAAGAGAAGGGCUACUGGUUGAAACCUGCGGCCUCUGGAACAUGAGGAUCACCCAUGUAGCAGGAUAUCUUUGCGUCA	192	29.5		

Sequence	apparent Kd [1] [nM]	apparent Kd [2] [nM]	apparent Kd [3] [nM]	apparent Kd [4] [nM]
GAAUUAAAGAUCCAAUUUUACAACAUGAGGAUCACCCAUGUGCAGGAUAUCGUGUGUUUUAUAUUCGAGAAGGGCAAAUACAUU	100	187		
GACAAGGGAGGAUAUGCACAAGGGAUAUCUGACAUGCCGUUACAUGAGGAUCACCCAUGUAGAAGGCCCGAAUA	13.7	35.3		
GACACGUAAGGAUAUUGAGGGUAGAUGUGAGUCUAGCCCGGCAAGAAGGUACAUGAGGAUCACCCAUGUCCCGG	13.6	17		
GACACUAGUGUUAGGAUAUGUGUGAGGGACCGCAAACAGAAGGAACAUGAGGAUCACCCAUGUGAUGGUUCUGA	21.5	20.4		
GACAGACAUGAGGAUCACCCAUGUACAAACGUACAAGGAUAUGUGUGGAAACCGUACUAUACAGAAGGUGUCUGUC			121	151
GACAUACAUGAGGAUCACCCAUGUACAGACGUACAAGGAUAUGUGUGGAAACCGUACUAUACAGAAGGUGUUUGUC			73.1	33.9
GACAUACAUGAGGAUCACCCAUGUUCAAACGGGCAAGGAUAUGUGUGGAAACCAUACUAUACAGAAGGUGUCUGUC			28.4	18.7
GACAUGAGGAUCACCCAUGUCCAACCAGAAGGCCAGGAAUCGGACCCGAGUAUCGGGUUCGAGAUGGAGGAUAUGGGCGCCGAA			75.1	33.7
GACCCUAAUGAGAAGGUGUGUAUAAAUUAUAUACAAGGAUAUCGGUCGAGCGUGUUGACAUGAGGAUCACCCAUGUUGAGGGUU			26.8	10.4
GACCGAUAGUCAGGAUAUGCAUGGUUAGUUGAUUACAUGAGGAUCACCCAUGUAGAAGGGACUUUGGCGAAAUCCGUGAUGCGU	44.1	115		
GACCUGAGUAAUAAUGUAGAAAUACAUGAGGAUCACCCAUGUAAGGAUAUGCAGUGGAAUACACUGCAGAAGGUACAUCUCAGG	16.6	29.6		
GACGGUGAUGUAGGAUAUACGCUGGAAUACAGCGUAGAAGGACAUGAGGAUCACCCAUGUAGAGUGUCUCCAAAUAACACCGUC	43.5	284		
GACUAGGCAGGAUAUACAUGAGGAUCACCCAUGUGUCUGCGUUAAGCACGUGAAGACGGUAGAAGGGCCUACAC	14.4	18.1		
GACUCGAAUGUAGGAUAUGCUGAGGAUAACUCAGCAGAAGGACAUGAGGAUCACCCAUGUAAAUGAGUGAAUAAUAAACGAGUC	1400	129		
GAGAAGAGGGAAGGAUAUACAUGAGGAUCACCCAUGUAGAUAGGUUUAAUAGGUUGUUGUUGUUUGUAGAAGGUCCGGUUUGUU	18	16.8		
GAGAAGUCAGGAUAUCCAUGGCGGCACUUGCGUGGUGGCGUGGAGAAGGGACAUGAGGAUCACCCAUGUAAAGC	54	34.9		
GAGAGACAUGAGGAUCACCCAUGUAGAAUAGAACAAGGAUAUGUGGAAGGCGGAGGAGAGACAGAAGGUGUAGGAG			108	52.9
GAGAGAGGGUGAGGAUAUUUAGUGAUAAUGAUAAGAGAAGGCACAGACAUGAGGAUCACCCAUGUGGGAAUAAUCCAGAGAGAG			298	290
GAGAGAUAGUAGGAUAUUCUGUACGGGUGACCAGGAGAAGGACUAACAUGAGGAUCACCCAUGUGGCUGGUCAU	15.9	16.2		

Sequence	apparent Kd [1] [nM]	apparent Kd [2] [nM]	apparent Kd [3] [nM]	apparent Kd [4] [nM]
GAGAGCCGCGAAGGAUAUACAUCCGUGACCGUCAACAUGAGGAUCACCCAUGUAGAAGGUCGCUGCCUCUUGACAACUGACAAG	5.16	18.4		
GAGAUUUUGUAAGGAUAUACUCUGUGAUGAAGAGUAGAAGGUACUUACAUGAGGAUCACCCAUGUUUAACGAGAUACUAAUCGU			57	23.3
GAGCCCGAUGAGAAGGGUUACAUGAGGAUCACCCAUGUCGACCUUGGCGUAACAGGAUAUCAUCGAGCUCUGUGCGUUGACCCA	25.5	132		
GAGCCCGUCGAGGAUAUACACCAUAUAUGGCUUGUAGAAGGUGACACAUGAGGAUCACCCAUGUUUGUGGUACA	63.2	35		
GAGCCUCCGUAGAAGGCCGCGGAAUUCGAACGCGGAGGAUAUACAUGAGGAUCACCCAUGUGAAAGUGGAAAGAUAAAACGCUU	12.4	30.4		
GAGGAACAUGAGGAUCACCCAUGUGAGGAUAUGCAUAGUGAGGUAGUAGACGUUUAUUGCAGAAGGUACACUGA	27.4	27.8		
GAGGUACAUGAGGAUCACCCAUGUGAGGAUAUAGUGGAAGAUUGAGAGAGGUGGAGGACUAGAAGGCACAGUGG	67.3	66.2		
GAGUAGUUGAAAGGAUAUCGAUUGUUAUAGAAUCGAGAAGGUUCUAACAUGAGGAUCACCCAUGUAGGACUAUUCCUGUGUAUC			12.9	11
GAGUAGUUGAAAGGAUAUUGAUUAUUGUAGGAUCAAGAAGGUUCUAACAUGAGGAUCACCCAUGUAGGACUAUUCCUGUGUAUC			13	10.8
GAGUGACAUGAGGAUCACCCAUGUGAGGAUAUCGGACGGACCAAAUUAACAACAACCGCGAGAAGGCACAUCGG	146	135		
GAGUGACAUGAGGAUCACCCAUGUGAGGAUAUCGGACGGACCAAAUUAACAACACCCGCGAGAAGGCACAUCGG	163	123		
GAGUGGAAGUAAGGAUAUAUAAUGAUAAUCACAGUAGAAGGUACUAACAUGAGGAUCACCCAUGUAGGACUAUACCAGAGAGGG			17.4	16
GAUACGUCAGGAUAUCUGAUGUCUAACUUCGGUUAGACAUCAGAGAAGGGACAUGAGGAUCACCCAUGUAUCAG	50.4	61.1		
GAUAUGAUGUGAGGAUAUGCUGAGGAUACUUCAGCAGAAGGCACAUGAGGAUCACCCAUGUACACUUAUCAUAAAUACCAUAUC	12.7	19		
GAUCAGCUUGUGAGGAUAUCCGGGCAUAAAGGCUAGGAGAAGGUACAUGAGGAUCACCCAUGUAGAGUCCUGGG	47.9	58.9		
GAUCCUUCUGUUAGGAUAUGCUUUGGGCUUCCGCAGCAGAAGGAACAUGAGGAUCACCCAUGUCAAAUAACAUC	21.4	22.8		
GAUCCUUCUGUUAGGAUAUGCUUUGGGCUUCCGCUGCAGAAGGAACAUGAGGAUCACCCAUGUCCGAUGCCGUC	74	89.4		
GAUCCUUCUGUUAGGAUAUGCUUUGGGCUUUCGCAGCAGAAGGAACAUGAGGAUCACCCAUGUCCGAUGCCGUC	77.5	81.3		
